The record followed here is ChEMBL document CHEMBL3785023, “Development and Pharmacological Characterization of Selective Blockers of 2-Arachidonoyl Glycerol Degradation with Efficacy in Rodent Models of Multiple Sclerosis and Pain” (J Med Chem, 2016).

Structures are written as SMILES. Active and inactive are the calls of the source. No cut-off for these calls is given here.

Data set [1] deals with Heart. In words: Cardiotoxicity in Langendorff-perfused Sprague-Dawley rat heart assessed as intraventricular conduction time at 1 uM by ECG analysis (reference value: 14.26 +/- 0.71 milliseconds). The data set is classed as toxicity, tissue-based, Cardiac ventricle.
In data set [2] the test system is Mus musculus. Put plainly: Toxicity in C57BL/6J mouse assessed as changes in locomotor activity at 3 mg/kg, ip. The class given is organism-based. The following applies: in vivo.
Data set [3] concerns Heart. Put plainly: Cardiotoxicity in Langendorff-perfused Sprague-Dawley rat heart assessed as corrected time duration of action potential at 0.1 uM by ECG analysis (reference value: 155.26 +/- 2.96 milliseconds). The class given is toxicity, tissue-based.
The test system of data set [4] is Mus musculus. Put plainly: Toxicity in CD-1 mouse assessed as 2-AG level in pawskin at 0.3 mg/kg, ip by LC-MS analysis (reference value: 6.1 +/- 0.3 pmol/g). The class given is organism-based. The settings on record: in vivo. In short, it runs like this: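 Male CD-1 mice received 0.3 mg/kg i.p. in 0.5% DMSO/saline, with formalin (1.25%, 30 µL) injected into the dorsal hind paw. Paw skin or spinal cord was taken at 5 min post-dose. Tissue was homogenized in CHCl3/MeOH/50 mM Tris-HCl (2:1:1) containing d5-2-AG, extracted with chloroform and analysed by LC-MS. n = 4; ANOVA with Bonferroni test.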

For data set [5], the target named is Cannabinoid receptor 2 (Homo sapiens, UniProt P34972). Put plainly: Displacement of [3H]-CP-55940 from human recombinant CB2 receptor expressed in HEK293 cells after 90 mins. The class given is cell-based. An outline of the steps:
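Membranes from HEK-293 cells stably expressing human CB1 (Bmax 2.9 pmol/mg) or CB2 (Bmax 6.0 pmol/mg) incubated 90 min at 30 °C with [3H]-CP-55,940: 0.4 nM for CB1, 0.53 nM for CB2. Non-specific binding defined with 10 µM WIN 55212-2.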
(In general: Displacement assays read how much labelled ligand stays bound in the presence of the test substance.)

Data set [6] deals with T1, Monoglyceride lipase (Rattus norvegicus, UniProt Q8R431).
T1 sequence (Q8R431 whole entry): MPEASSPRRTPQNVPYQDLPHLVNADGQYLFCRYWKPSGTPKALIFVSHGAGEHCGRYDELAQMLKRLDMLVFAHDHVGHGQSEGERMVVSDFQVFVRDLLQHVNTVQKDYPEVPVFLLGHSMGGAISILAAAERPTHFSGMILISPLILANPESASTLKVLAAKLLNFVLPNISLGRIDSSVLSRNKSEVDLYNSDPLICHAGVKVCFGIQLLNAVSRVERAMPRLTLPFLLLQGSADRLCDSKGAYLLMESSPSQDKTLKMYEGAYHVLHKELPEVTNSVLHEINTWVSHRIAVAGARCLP
Put plainly: Inhibition of MAGL in rat brain membranes preincubated for 20 mins followed by fluorophosphonate-rhodamine addition measured after 30 mins by competitive affinity based proteomic profiling assay. The class given is cell membranes, Membrane. An outline of the steps:
(§1)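 Rat brain membranes (1 mg/mL) preincubated with 1–1000 nM inhibitor or DMSO for 20 min at 37 °C. FP-rhodamine then added and incubated a further 30 min at 37 °C. Samples run on SDS-PAGE and serine hydrolase bands quantified by in-gel fluorescence.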

Data set [7] relates to Heart. Put plainly: Cardiotoxicity in Langendorff-perfused Sprague-Dawley rat heart assessed as intraventricular conduction time at 0.001 uM by ECG analysis (reference value: 14.26 +/- 0.71 milliseconds). The class given is toxicity, tissue-based, Cardiac ventricle.
In data set [8] the test system is Salmonella typhimurium. In words: Mutagenicity in Salmonella typhimurium TA98 assessed as increase in number of colonies up to >200 uM by Ames test in presence of S9 fraction. The class given is toxicity, organism-based. The following applies: salmonella enterica subsp. enterica serovar typhimurium. Background: The Ames test detects mutagens through reverse mutation in bacteria.

Data set [9] concerns Salmonella typhimurium. In words: Mutagenicity in Salmonella typhimurium TA100 assessed as increase in number of colonies at 1 uM by Ames test. The data set is classed as toxicity, organism-based. The following applies: salmonella enterica subsp. enterica serovar typhimurium.
Data set [10] addresses T2, Monoacylglycerol lipase ABHD6 (Rattus norvegicus) (UniProt Q5XI64).
T2 sequence (whole entry): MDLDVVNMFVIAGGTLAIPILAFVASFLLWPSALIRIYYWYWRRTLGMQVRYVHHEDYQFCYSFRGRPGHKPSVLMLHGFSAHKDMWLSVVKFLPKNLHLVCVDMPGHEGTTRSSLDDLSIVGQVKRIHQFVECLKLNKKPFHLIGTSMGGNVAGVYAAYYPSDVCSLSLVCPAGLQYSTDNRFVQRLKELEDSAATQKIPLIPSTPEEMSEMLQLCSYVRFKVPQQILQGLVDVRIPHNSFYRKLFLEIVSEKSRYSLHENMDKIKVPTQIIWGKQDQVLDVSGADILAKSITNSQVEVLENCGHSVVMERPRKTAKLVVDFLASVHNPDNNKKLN
In words: Inhibition of ABHD6 in rat brain membranes up to 500 nM preincubated for 20 mins followed by fluorophosphonate-rhodamine addition measured after 30 mins by competitive affinity based proteomic profiling assay. The class given is cell membranes. The following applies: Membrane. An outline of the steps:
as §1

Data set [11] deals with Mus musculus. Put plainly: Reduction of disease index score in myelin oligodendrocyte glycoprotein (35 to 55)-induced C57BL/6J mouse experimental autoimmune encephalomyelitis model of multiple sclerosis at 3 mg/kg, ip dosed on day 6 postimmunization up to 21 day postimmunization measured from day 8 postimmunization. The data set is classed as functional, organism-based. In short, it runs like this:
(§2)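 Female C57BL/6J mice immunized with MOG35-55 were randomly assigned to groups. They received 3 mg/kg i.p. daily from 6 days post-immunization up to 21±1 d.p.i. AM251 or AM630, 1 mg/kg i.p., was given 10 min before each dose for 14 days. Clinical score was recorded daily and as cumulative score, reported as mean ± SEM. Group sizes were 4–9 mice.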

Data set [12] relates to Mus musculus. Put plainly: Reduction of disease index score in myelin oligodendrocyte glycoprotein (35 to 55)-induced C57BL/6J mouse experimental autoimmune encephalomyelitis model of multiple sclerosis at 3 mg/kg, ip administered post CB2 antagonist/inverse agonist AM630 addition dosed on day 6 postimmunization up to 21 day postimmunization measured from day 12 postimmunization. The class given is functional, organism-based. In short, it runs like this: as §2

In data set [13] the target is Acyl-protein thioesterase 1/2 (Rattus norvegicus) (UniProt P70470+Q9QYL8). In words: Inhibition of LYPLA1/2 in rat brain membranes at 500 to 1000 nM preincubated for 20 mins followed by fluorophosphonate-rhodamine addition measured after 30 mins by competitive affinity based proteomic profiling assay. The data set is classed as cell membranes. The following applies: Membrane. An outline of the steps:
as §1

Cannabinoid receptor 2, sequence (P34972 whole entry): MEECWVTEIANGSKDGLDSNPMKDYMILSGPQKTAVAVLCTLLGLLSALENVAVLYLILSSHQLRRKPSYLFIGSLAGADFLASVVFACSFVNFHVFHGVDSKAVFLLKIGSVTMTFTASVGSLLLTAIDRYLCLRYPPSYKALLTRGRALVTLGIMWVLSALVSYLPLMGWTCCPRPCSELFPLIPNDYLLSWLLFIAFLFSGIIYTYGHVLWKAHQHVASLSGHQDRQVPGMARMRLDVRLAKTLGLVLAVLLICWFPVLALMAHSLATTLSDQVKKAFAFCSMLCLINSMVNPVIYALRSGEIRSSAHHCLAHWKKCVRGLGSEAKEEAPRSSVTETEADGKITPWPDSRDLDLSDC
Acyl-protein thioesterase 1/2 (Rattus norvegicus), sequence (P70470 whole entry, looked up): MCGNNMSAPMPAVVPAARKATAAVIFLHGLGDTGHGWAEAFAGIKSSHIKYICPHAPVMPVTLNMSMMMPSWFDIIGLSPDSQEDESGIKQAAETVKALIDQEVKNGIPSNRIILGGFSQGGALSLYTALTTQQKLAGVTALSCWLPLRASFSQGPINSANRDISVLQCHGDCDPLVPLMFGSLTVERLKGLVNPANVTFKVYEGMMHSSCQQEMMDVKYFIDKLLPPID
Acyl-protein thioesterase 1/2 (Rattus norvegicus), sequence (Q9QYL8 whole entry, looked up): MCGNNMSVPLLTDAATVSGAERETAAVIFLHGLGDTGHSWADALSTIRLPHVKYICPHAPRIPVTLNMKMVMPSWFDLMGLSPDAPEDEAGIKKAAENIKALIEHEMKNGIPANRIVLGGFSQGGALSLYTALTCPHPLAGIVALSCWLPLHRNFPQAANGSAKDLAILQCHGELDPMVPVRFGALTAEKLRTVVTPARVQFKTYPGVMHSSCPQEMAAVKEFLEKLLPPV

`O=C1[C@H](c2ccc(F)cc2)[C@@H](c2ccc3c(c2)OCO3)N1C1CCN(C(=O)n2cncn2)CC1` (racemic) [listing 1 of 2 here]: the Time turned out to be 13.75 ms in data set [1], 154.6 ms in data set [3] and 14.02 ms in data set [7]. The Activity entry is “Non-toxic” in data set [2], 11 pmol/g in data set [4], “Non-toxic” in data set [8] and “Non-toxic” in data set [9]. Besides, the IC50 in [5] is greater than 10 µM; in data set [6], 10 nM.

In the case of `O=C1[C@H](c2ccc(F)cc2)[C@@H](c2ccc3c(c2)OCO3)N1C1CCN(C(=O)n2cncn2)CC1` (racemic) [listing 2 of 2 here], the inhibition entry in [10] was “inactive”. The outcome in [11] was Active. The result in [12] was inactive. Further, in [13], the inhibition entry is “Active”.

A word on the IC50: it is the point on the concentration scale where inhibition reaches its midpoint.
